Assay results from different studies.
Protocols differ between the studies behind these lines.
KIT V559D/V654A: Mast/stem cell growth factor receptor Kit (KIT, Homo sapiens, UniProt P10721, V559D/V654A)
KIT autoinhibited: Mast/stem cell growth factor receptor Kit, autoinhibited (KIT, Homo sapiens, UniProt P10721)
KIT T670I/V559D: Mast/stem cell growth factor receptor Kit (KIT, Homo sapiens, UniProt P10721, T670I/V559D)
KIT A829P: Mast/stem cell growth factor receptor Kit (KIT, Homo sapiens, UniProt P10721, A829P)
KIT: Mast/stem cell growth factor receptor Kit (KIT, Homo sapiens, UniProt P10721)
KIT V559D: Mast/stem cell growth factor receptor Kit (KIT, Homo sapiens, UniProt P10721, V559D)
KIT D816H: Mast/stem cell growth factor receptor Kit (KIT, Homo sapiens, UniProt P10721, D816H)
KIT D816V: Mast/stem cell growth factor receptor Kit (KIT, Homo sapiens, UniProt P10721, D816V)
KIT L576P: Mast/stem cell growth factor receptor Kit (KIT, Homo sapiens, UniProt P10721, L576P)

SMILES	target	effect on	technique	concentration	remaining binding [%]
COc1cnc(Nc2cccc(S(N)(=O)=O)c2)nc1N1CCN(c2ccccc2)CC1	KIT V559D/V654A	binding	competition with immobilised ligand	1 µM	97
O=C(c1ccc(Nc2ncc(Cl)c(-c3cc4ccccc4s3)n2)cc1)N1CCC(N2CCCC2)CC1	KIT autoinhibited	binding	competition with immobilised ligand	1 µM	74
CN(c1nccc(-c2cnn3ncccc23)n1)C1CC1	KIT autoinhibited	binding	–	1 µM	100
CCC(=O)N[C@@H]1CC[C@H](C(=O)N(C)c2ccc(-c3nc4ccccc4o3)cc2)C1	KIT autoinhibited	cell-free assay	competition with immobilised ligand	1 µM	93
Cc1cnn2ncc(-c3ccnc(N(C)C)n3)c2c1	KIT T670I/V559D	binding	–	1 µM	100
C[C@@H](c1ccc(-n2cnc3c(N)ncnc32)cc1)N1CCc2nn(C)c(Cc3ccccc3)c2C1=O	KIT A829P	binding	competition with immobilised ligand	0.1 µM	52
O=C(NCC1CCOCC1)c1n[nH]cc1NC(=O)c1c(F)cccc1F	KIT	binding	competition with immobilised ligand	1 µM	100
CCCOc1ccc([C@H]2[C@H](C(=O)O)[C@@H](c3ccc4c(c3)OCO4)CN2CC(=O)Nc2c(CC)cccc2CC)cc1	KIT V559D/V654A	cell-free assay	competition with immobilised ligand	1 µM	98
N[C@H]1CCN(c2nccc(-c3cnn4ncccc34)n2)C1	KIT V559D	binding	–	1 µM	87
C=CC(=O)N1CCC(C(=O)NCC(=O)N2CCN(c3nc(-c4cnc(N)nc4C(F)F)nc(N4CCOCC4)n3)CC2)CC1	KIT D816H	binding	competition with immobilised ligand	1 µM	100
COc1ncc2cc3ccccc3nc2c1C#N	KIT D816V	cell-free assay	competition with immobilised ligand	5 µM	95
CN1CCN(c2ccc(Nc3nccc(-c4cccc([N+](=O)[O-])c4)n3)cc2C(F)(F)F)CC1	KIT L576P	binding	–	10 µM	0.05
O=C(c1ccc(Nc2ncc(Cl)c(-c3ccc(Cl)s3)n2)cc1)N1CCC(N2CCCC2)CC1	KIT D816H	binding	competition with immobilised ligand	1 µM	7.7
CC1CCCN1c1nccc(-c2cnn3ncccc23)n1 (stereo not shown)	KIT V559D	binding	–	1 µM	100
O=C(Nc1c[nH]nc1C(=O)NC1CCNCC1)c1cc(F)cc(F)c1	KIT autoinhibited	binding	competition with immobilised ligand	1 µM	82
Cc1nc(Cc2cccc(C(F)(F)F)c2)sc1-c1ccc(C(N)=O)nc1	KIT D816V	cell-free assay	competition with immobilised ligand	1 µM	81
Nc1ncc2c(n1)-c1c([nH]c3ccc(C#CC4CC4)cc13)CCCC2	KIT L576P	binding	competition with immobilised ligand	1 µM	100
N#Cc1ccccc1CSc1nnc2c(n1)[nH]c1ccccc12	KIT T670I/V559D	binding	competition with immobilised ligand	10 µM	100
Cc1cnc(Nc2ccc(C(=O)N3CCC(N4CCCC4)CC3)cc2)nc1-c1cc2ccccc2s1	KIT V559D	binding	competition with immobilised ligand	1 µM	0.6

SMILES	target	effect on	technique	concentration	remaining binding [%]
COc1ccnn2ncc(-c3ccnc(N(C)C)n3)c12	KIT V559D/V654A	binding	–	1 µM	100
COc1ccc2c(c1)O[C@@H](c1ccc(OC)c(OC)c1)C[C@H]2NC(=O)C1(c2ccc3c(c2)OC(F)(F)O3)CC1	KIT A829P	cell-free assay	competition with immobilised ligand	1 µM	75
C[C@@H]1CN(c2ccc3ncc(-c4ccc5[nH]nc(C6CC6)c5c4)n3n2)C[C@H](C)O1	KIT	binding	competition with immobilised ligand	50 nM	96
CN(C)C(=O)Cn1cc(-c2nc(C3(c4ccc(-c5cnc(N)nc5)cc4)CC3)no2)cn1	KIT A829P	cell-free assay	competition with immobilised ligand	1 µM	93
O=C(NCCCN1CCOCC1)c1ccc(Nc2nccc(-c3cc4ccccc4s3)n2)cc1	KIT T670I/V559D	binding	competition with immobilised ligand	1 µM	29
O=C(Nc1cccnn1)N1CC(C/C=C/c2cncc(Oc3ccc(C(F)(F)F)cn3)n2)C1	KIT D816V	cell-free assay	competition with immobilised ligand	1 µM	100
COc1cnc(Nc2cccc(S(N)(=O)=O)c2)nc1N1CCN(c2ccccc2)C(=O)C1	KIT A829P	binding	competition with immobilised ligand	1 µM	68
C[C@@H]1CCN(c2nccc(-c3cnn4ncccc34)n2)C1	KIT D816H	binding	–	1 µM	79
CCN1CCN(Cc2ccc(C(=O)Nc3ccc(C)c(Oc4ccc5c(c4)CC(=O)N5)c3)cc2C(F)(F)F)CC1	KIT autoinhibited	binding	competition with immobilised ligand	1 µM	100
COc1ccc2cc(OCC3(C(=O)O)CN(C(=O)c4ccc(F)cc4)C3)ccc2c1	KIT T670I/V559D	cell-free assay	competition with immobilised ligand	1 µM	100
c1cncc(-c2cccc(Nc3nccc(NC4CCCCC4)n3)c2)c1	KIT A829P	binding	competition with immobilised ligand	10 µM	27
F[C@@H]1CCN(c2nccc(-c3cnn4ncccc34)n2)C1	KIT D816V	binding	–	1 µM	100
O=C(NCCCN1CCOCC1)c1ccc(Nc2ncc(Cl)c(-c3ccc(Cl)s3)n2)cc1	KIT A829P	binding	competition with immobilised ligand	1 µM	16
CNC(=O)[C@@H]1CC[C@@H](n2c(-c3ccc4cnccc4c3)nc3ccc(C(=O)NCc4cccc(C(N)=O)c4)cc32)C1	KIT V559D	binding	competition with immobilised ligand	1 µM	100
Cc1nc(NC(=O)N2CCC[C@H]2C(N)=O)sc1-c1ccnc(C(C)(C)C(F)(F)F)c1	KIT	binding	competition with immobilised ligand	10 µM	100
O=C(N[C@H]1CCCCC/C=C\C2C[C@@]2(C(=O)O)NC(=O)[C@@H]2C[C@@H](Oc3ccncc3)CN2C1=O)OC1CCCC1 (stereo partly shown)	KIT V559D/V654A	binding	competition with immobilised ligand	1 µM	63
CN(C)c1nccc(-c2cnc3ncccn23)n1	KIT D816H	binding	–	1 µM	52
CN1CCN(c2ccc(Nc3nccc(-c4ccccc4)n3)cc2C(F)(F)F)CC1	KIT T670I/V559D	binding	–	10 µM	0.15
